From ChEMBL document CHEMBL4138056, “T- and B-cell immunosuppressive activity of novel α-santonin analogs with humoral and cellular immune response in Balb/c mice” (Medchemcomm, 2017)

Experiments:
[1] = test system: Murine T-cell line; test: Immunostimulant activity in Balb/c mouse T cells assessed as induction of ConA-induced cell proliferation at 100 uM after 48 hrs by MTT assay relative to control
[2] = test system: Murine T-cell line; test: Cytotoxicity against Balb/c mouse T cells assessed as decrease in cell survival at 1 uM by MTT assay; format: cell-based
Method in brief: (§1)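 Balb/c splenocytes (RBC lysed with tris-ammonium chloride, trypan blue viability) seeded at 1×10^6 cells/mL with Con A or LPS (10 μg/mL each) and test agent at 1, 10 or 100 μM for 48 h at 37 °C, 5% CO2; MTT added for 4 h, formazan dissolved in DMSO, OD 540 nm. Cytotoxicity scored +/−; triplicate, three separate experiments.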

[3] = test system: B-cell line; test: Immunosuppressive activity in Balb/c mouse B cells assessed as inhibition of LPS-induced cell proliferation at 1 uM after 48 hrs by MTT assay relative to control; format: functional
Method in brief: (§2)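 Balb/c spleen single-cell suspension, RBCs lysed with tris-ammonium chloride, viability by trypan blue; 1×10^6 cells/mL stimulated with LPS (10 μg/mL) for B cells, test agent 1, 10 or 100 μM, 48 h at 37 °C, 5% CO2. MTT 4 h, DMSO solubilization, OD 540 nm; % change vs mitogen control; triplicate, three separate experiments.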

[4] = test system: B-cell line; test: Cytotoxicity against Balb/c mouse B cells assessed as decrease cell survival at 1 uM by MTT assay; format: cell-based
Method in brief: as §1

[5] = test system: B-cell line; test: Cytotoxicity against Balb/c mouse B cells assessed as decrease cell survival at 10 uM by MTT assay; format: cell-based
Method in brief: as §1

[6] = test system: Murine T-cell line; test: Cytotoxicity against Balb/c mouse T cells assessed as decrease in cell survival at 10 uM by MTT assay; format: cell-based
Method in brief: as §1

[7] = test system: Murine T-cell line; test: Immunosuppressive activity in Balb/c mouse T cells assessed as inhibition of ConA-induced cell proliferation at 10 uM after 48 hrs by MTT assay relative to control
[8] = test system: B-cell line; test: Immunosuppressive activity in Balb/c mouse B cells assessed as inhibition of LPS-induced cell proliferation at 100 uM after 48 hrs by MTT assay relative to control; format: functional
Method in brief: as §2

[9] = test system: B-cell line; test: Immunosuppressive activity in Balb/c mouse B cells assessed as inhibition of LPS-induced cell proliferation at 10 uM after 48 hrs by MTT assay relative to control; format: functional
Method in brief: as §2

[10] = test system: Murine T-cell line; test: Cytotoxicity against Balb/c mouse T cells assessed as decrease in cell survival at 100 uM by MTT assay; format: cell-based
Method in brief: as §1

[11] = test system: Murine T-cell line; test: Immunosuppressive activity in Balb/c mouse T cells assessed as inhibition of ConA-induced cell proliferation at 1 uM after 48 hrs by MTT assay relative to control
[12] = test system: B-cell line; test: Cytotoxicity against Balb/c mouse B cells assessed as decrease cell survival at 100 uM by MTT assay; format: cell-based
Method in brief: as §1

[13] = test system: Murine T-cell line; test: Immunosuppressive activity in Balb/c mouse T cells assessed as inhibition of ConA-induced cell proliferation at 100 uM after 48 hrs by MTT assay relative to control
[14] = test system: B-cell line; test: Immunostimulant activity in Balb/c mouse B cells assessed as induction of LPS-induced cell proliferation at 100 uM after 48 hrs by MTT assay relative to control; format: cell-based
Method in brief: as §2

Question: Which results are given for CCCOc1cc(C)c2c(c1C)[C@@H]1OC(=O)[C@@H](C)[C@@H]1CC2?
Answer: Activity [1]: 36%; Activity [2]: Non-Toxic; inhibition at 1 µM [3]: 47%; Activity [4]: Non-Toxic; Activity [5]: Toxic; Activity [6]: Toxic; inhibition at 10 µM [7]: 41%; inhibition at 100 µM [8]: 43%; inhibition at 10 µM [9]: 49%; Activity [10]: Toxic; inhibition at 1 µM [11]: 33%; Activity [12]: Toxic

Question: CCOc1cc(C)c2c(c1C)[C@@H]1OC(=O)[C@@H](C)[C@@H]1CC2 was tested. Which Activity [1] did it give?
Answer: 16%

Question: And the Activity [2]?
Answer: Non-Toxic

Question: And the inhibition at 1 µM [3]?
Answer: 35%

Question: And the Activity [4]?
Answer: Non-Toxic

Question: And the Activity [5]?
Answer: Toxic

Question: And the Activity [6]?
Answer: Toxic

Question: What about the inhibition at 10 µM [7] of the same compound?
Answer: 5%

Question: What about the inhibition at 100 µM [8] of the same compound?
Answer: 46%

Question: And the inhibition at 10 µM [9]?
Answer: 1%

Question: And the Activity [10]?
Answer: Toxic

Question: What about the inhibition at 1 µM [11] of the same compound?
Answer: 28%

Question: And the Activity [12]?
Answer: Toxic

Question: With CCCCOc1cc(C)c2c(c1C)[C@@H]1OC(=O)[C@@H](C)[C@@H]1CC2 as the compound, how does the Activity [2] read?
Answer: Non-Toxic

Question: And the inhibition at 1 µM [3]?
Answer: 25.2%

Question: What about the Activity [4] of the same compound?
Answer: Non-Toxic

Question: And the Activity [5]?
Answer: Non-Toxic

Question: And the Activity [6]?
Answer: Non-Toxic

Question: And the inhibition at 10 µM [7]?
Answer: 51%

Question: What about the inhibition at 100 µM [8] of the same compound?
Answer: 39%

Question: And the inhibition at 10 µM [9]?
Answer: 33.3%

Question: And the Activity [10]?
Answer: Non-Toxic

Question: And the inhibition at 1 µM [11]?
Answer: 32%

Question: What about the Activity [12] of the same compound?
Answer: Non-Toxic

Question: And the inhibition at 100 µM [13]?
Answer: 33.8%

Question: What does the source list for Cc1cc(OCc2ccccc2)c(C)c2c1CC[C@H]1[C@H](C)C(=O)O[C@@H]21?
Answer: Activity [1]: 16%; Activity [2]: Non-Toxic; inhibition at 1 µM [3]: 53%; Activity [4]: Non-Toxic; Activity [5]: Non-Toxic; Activity [14]: 29%; Activity [6]: Non-Toxic; inhibition at 10 µM [7]: 60%; inhibition at 10 µM [9]: 74%; Activity [10]: Toxic; inhibition at 1 µM [11]: 58%; Activity [12]: Toxic

Question: For CCC(=O)Oc1cc(C)c2c(c1C)[C@@H]1OC(=O)[C@@H](C)[C@@H]1CC2, which Activity [2] is on record?
Answer: Toxic

Question: What about the inhibition at 1 µM [3] of the same compound?
Answer: 20%

Question: And the Activity [4]?
Answer: Toxic

Question: What about the Activity [5] of the same compound?
Answer: Toxic

Question: What about the Activity [6] of the same compound?
Answer: Toxic

Question: What about the inhibition at 10 µM [7] of the same compound?
Answer: 33%

Question: And the inhibition at 100 µM [8]?
Answer: 69%

Question: And the inhibition at 10 µM [9]?
Answer: 43%

Question: What about the Activity [10] of the same compound?
Answer: Toxic

Question: What about the inhibition at 1 µM [11] of the same compound?
Answer: 11.7%

Question: And the Activity [12]?
Answer: Toxic

Question: And the inhibition at 100 µM [13]?
Answer: 41%

Question: How did the Activity [2] turn out when CCCCCC(=O)Oc1cc(C)c2c(c1C)[C@@H]1OC(=O)[C@@H](C)[C@@H]1CC2 was run?
Answer: Non-Toxic

Question: What about the inhibition at 1 µM [3] of the same compound?
Answer: 22.9%

Question: And the Activity [4]?
Answer: Non-Toxic

Question: And the Activity [5]?
Answer: Toxic

Question: And the Activity [14]?
Answer: 7.29%

Question: What about the Activity [6] of the same compound?
Answer: Toxic

Question: What about the inhibition at 10 µM [7] of the same compound?
Answer: 46%

Question: And the inhibition at 10 µM [9]?
Answer: 26%

Question: And the Activity [10]?
Answer: Toxic

Question: What about the inhibition at 1 µM [11] of the same compound?
Answer: 39.4%

Question: And the Activity [12]?
Answer: Toxic

Question: What about the inhibition at 100 µM [13] of the same compound?
Answer: 78.9%

Question: What does the source list for CCCCC(=O)Oc1cc(C)c2c(c1C)[C@@H]1OC(=O)[C@@H](C)[C@@H]1CC2?
Answer: Activity [1]: 28.16%; Activity [2]: Non-Toxic; inhibition at 1 µM [3]: 2.08%; Activity [4]: Non-Toxic; Activity [5]: Non-Toxic; Activity [14]: 6.25%; Activity [6]: Non-Toxic; inhibition at 10 µM [7]: 29.6%; inhibition at 10 µM [9]: 49%; Activity [10]: Toxic; inhibition at 1 µM [11]: 43.2%; Activity [12]: Toxic

Question: Cc1cc(OC(=O)CCC(=O)Nc2ccccc2F)c(C)c2c1CC[C@H]1[C@H](C)C(=O)O[C@@H]21 was tested. Which Activity [2] did it give?
Answer: Non-Toxic

Question: What about the inhibition at 1 µM [3] of the same compound?
Answer: 21%

Question: What about the Activity [4] of the same compound?
Answer: Non-Toxic

Question: What about the Activity [5] of the same compound?
Answer: Non-Toxic

Question: And the Activity [6]?
Answer: Non-Toxic

Question: What about the inhibition at 10 µM [7] of the same compound?
Answer: 41.7%

Question: What about the inhibition at 100 µM [8] of the same compound?
Answer: 77.9%

Question: And the inhibition at 10 µM [9]?
Answer: 44%

Question: What about the Activity [10] of the same compound?
Answer: Non-Toxic

Question: What about the inhibition at 1 µM [11] of the same compound?
Answer: 16.7%

Question: What about the Activity [12] of the same compound?
Answer: Non-Toxic

Question: And the inhibition at 100 µM [13]?
Answer: 66.7%
